Test results reported in ChEMBL document CHEMBL1158691, “Brevicompanine C, cyclo-(D-Ile-L-Trp), and cyclo-(D-Leu-L-Trp), plant growth regulators from Penicillium brevi-compactum” (2005).
Active and inactive are the calls of the source. The rule behind the calls is not given here.

Key:
Lactuca sativa [1] = experiment: Induction of root elongation in lettuce seedlings at 100 mg/L after 4 days under 100 uE/m'2 light relative to control; assay type: functional
Procedure, shortened: (§1)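 Lactuca sativa cv. Kingcisco seeds sown on filter paper wetted with deionized water, 1 day at 24 °C in continuous light (100 μE/m² s). Uniform seedlings (radicles 2 mm) moved to small dishes on filter paper with 1 mL deionized water containing test compound, kept 4 days at 24 °C in continuous light. Hypocotyl and root lengths measured; mean compared with untreated control; triplicate experiments.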

Lactuca sativa [2] = experiment: Induction of root elongation in lettuce seedlings at 1 to 100 mg/L after 4 days under 100 uE/m'2 light; assay type: functional, organism-based; procedure, shortened: as §1
Lactuca sativa [3] = experiment: Inhibition of hypocotyl elongation of lettuce seedlings at 100 mg/L after 4 days under 100 uE/m'2 light relative to control; assay type: functional; procedure, shortened: as §1
Lactuca sativa [4] = experiment: Inhibition of hypocotyl elongation in lettuce seedlings at 1 to 100 mg/L after 4 days under 100 uE/m'2 light relative to control; assay type: functional, organism-based; procedure, shortened: as §1
Lactuca sativa [5] = experiment: Inhibition of root elongation in lettuce seedlings at 1 to 100 mg/L after 4 days under 100 uE/m'2 light; assay type: functional, organism-based; procedure, shortened: as §1
Lactuca sativa [6] = experiment: Induction of hypocotyl elongation in lettuce seedlings at 10 mg/L after 4 days under 100 uE/m'2 light; assay type: functional; procedure, shortened: as §1
Lactuca sativa [7] = experiment: Induction of hypocotyl elongation in lettuce seedlings at 100 mg/L after 4 days under 100 uE/m'2 light; assay type: functional; procedure, shortened: as §1
Lactuca sativa [8] = experiment: Induction of hypocotyl elongation in lettuce seedlings at 1 mg/L after 4 days under 100 uE/m'2 light; assay type: functional; procedure, shortened: as §1

| SMILES | Activity (Lactuca sativa [1]) [%] | Activity (Lactuca sativa [2]) | Activity (Lactuca sativa [3]) | Activity (Lactuca sativa [4]) | Activity (Lactuca sativa [5]) | inhibition at 100 µg/mL (Lactuca sativa [3]; 96 h) [%] | Activity (Lactuca sativa [6]) [%] | Activity (Lactuca sativa [7]) [%] | Activity (Lactuca sativa [8]) [%] |
| --- | --- | --- | --- | --- | --- | --- | --- | --- | --- |
| CC(C)C[C@H]1NC(=O)[C@H](Cc2c[nH]c3ccccc23)NC1=O | 164 | Active | inactive | – | – | – | – | – | – |
| CC[C@H](C)[C@H]1NC(=O)[C@H](Cc2c[nH]c3ccccc23)NC1=O | 167 | Active | inactive | – | – | – | – | – | – |
| O=C(O)Cc1c[nH]c2ccccc12 | – | – | – | Active | Active | – | – | – | – |
| C=CC(C)(C)[C@@]12C[C@H]3C(=O)N[C@H](C(C)C)C(=O)N3[C@@H]1Nc1ccccc12 [BREVICOMPANINE] | 212 | Active | – | – | – | 46 | – | – | – |
| C=C1C[C@]23C[C@@]1(O)CC[C@H]2[C@@]12C=C[C@H](O)[C@](C)(C(=O)O1)C2[C@@H]3C(=O)O (stereo partly specified) [GIBBERELLINE] | 164 | Active | – | – | – | – | 433 | 433 | 433 |
